Assay results: ChEMBL document CHEMBL1149126, “3-phenyl-6-(2-pyridyl)methyloxy-1,2,4-triazolo[3,4-a]phthalazines and analogues: high-affinity gamma-aminobutyric acid-A benzodiazepine receptor ligands with alpha 2, alpha 3, and alpha 5-subtype binding selectivity over alpha 1” (J Med Chem, 2004)

Columns and labels:
[1] = molecular target: T1, GABA-A receptor; alpha-1/beta-3/gamma-2 (Homo sapiens) (UniProt P14867+P18507+P28472); experiment: Inverse agonistic activity against GABA-A receptor alpha-1-beta-3-gamma-2 subunits; format: functional
[2] = molecular target: T2, GABA-A receptor; alpha-3/beta-3/gamma-2 (Homo sapiens, UniProt P18507+P28472+P34903); experiment: Binding affinity for human GABA-A receptor alpha-3-beta-3-gamma-2 subunits in L(tk-) cells; format: cell-based
T2 sequence (P18507 whole entry): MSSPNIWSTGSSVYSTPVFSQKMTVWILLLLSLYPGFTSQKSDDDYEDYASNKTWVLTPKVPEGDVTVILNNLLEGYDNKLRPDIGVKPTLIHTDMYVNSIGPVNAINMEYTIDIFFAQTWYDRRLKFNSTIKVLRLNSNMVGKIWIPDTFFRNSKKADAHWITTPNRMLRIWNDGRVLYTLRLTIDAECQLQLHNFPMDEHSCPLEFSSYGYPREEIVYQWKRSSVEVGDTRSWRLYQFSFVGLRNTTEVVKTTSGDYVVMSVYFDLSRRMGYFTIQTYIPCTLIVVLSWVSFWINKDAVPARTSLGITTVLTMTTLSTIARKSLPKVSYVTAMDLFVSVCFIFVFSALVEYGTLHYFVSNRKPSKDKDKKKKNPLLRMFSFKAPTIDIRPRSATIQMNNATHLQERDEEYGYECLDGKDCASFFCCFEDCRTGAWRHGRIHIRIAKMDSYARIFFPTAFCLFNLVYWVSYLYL
T2 sequence (P28472 whole entry): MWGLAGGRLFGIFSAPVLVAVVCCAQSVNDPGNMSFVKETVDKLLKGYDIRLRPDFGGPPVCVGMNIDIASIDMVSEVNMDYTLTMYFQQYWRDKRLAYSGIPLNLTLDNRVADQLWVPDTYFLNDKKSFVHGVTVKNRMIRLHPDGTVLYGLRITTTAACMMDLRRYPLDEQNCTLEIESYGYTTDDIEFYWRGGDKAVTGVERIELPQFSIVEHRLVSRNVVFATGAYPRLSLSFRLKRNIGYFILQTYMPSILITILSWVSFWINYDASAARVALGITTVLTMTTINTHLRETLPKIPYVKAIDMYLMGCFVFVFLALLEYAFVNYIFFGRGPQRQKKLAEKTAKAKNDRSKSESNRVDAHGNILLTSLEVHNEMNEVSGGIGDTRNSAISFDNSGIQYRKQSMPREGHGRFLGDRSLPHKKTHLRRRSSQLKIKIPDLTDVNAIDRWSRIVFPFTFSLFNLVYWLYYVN
T2 sequence (P34903 whole entry): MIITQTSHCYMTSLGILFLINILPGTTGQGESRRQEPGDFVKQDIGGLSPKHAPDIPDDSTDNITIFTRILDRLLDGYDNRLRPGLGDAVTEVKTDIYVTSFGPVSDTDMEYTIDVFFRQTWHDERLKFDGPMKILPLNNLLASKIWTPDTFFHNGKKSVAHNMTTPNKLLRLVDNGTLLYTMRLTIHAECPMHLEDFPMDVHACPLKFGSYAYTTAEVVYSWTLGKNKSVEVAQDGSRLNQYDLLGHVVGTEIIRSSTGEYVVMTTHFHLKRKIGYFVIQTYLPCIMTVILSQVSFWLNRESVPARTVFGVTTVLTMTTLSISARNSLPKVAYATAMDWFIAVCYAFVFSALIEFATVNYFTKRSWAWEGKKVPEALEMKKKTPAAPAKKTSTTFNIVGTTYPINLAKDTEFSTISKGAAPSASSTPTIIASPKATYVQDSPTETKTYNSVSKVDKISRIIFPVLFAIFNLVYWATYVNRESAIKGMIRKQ

[3] = molecular target: T3, GABA-A receptor; alpha-5/beta-3/gamma-2 (Homo sapiens) (UniProt P18507+P28472+P31644); experiment: Partial agonistic activity against GABA-A receptor alpha-5-beta-3-gamma-2 subunits; format: functional
[4] = molecular target: T4, GABA-A receptor; alpha-1/beta-3/gamma-2 (Homo sapiens, UniProt P14867+P18507+P28472); experiment: Binding affinity for human GABA-A receptor alpha-1-beta-3-gamma-2 subunits in L(tk-) cells
T4 sequence (P14867 whole entry): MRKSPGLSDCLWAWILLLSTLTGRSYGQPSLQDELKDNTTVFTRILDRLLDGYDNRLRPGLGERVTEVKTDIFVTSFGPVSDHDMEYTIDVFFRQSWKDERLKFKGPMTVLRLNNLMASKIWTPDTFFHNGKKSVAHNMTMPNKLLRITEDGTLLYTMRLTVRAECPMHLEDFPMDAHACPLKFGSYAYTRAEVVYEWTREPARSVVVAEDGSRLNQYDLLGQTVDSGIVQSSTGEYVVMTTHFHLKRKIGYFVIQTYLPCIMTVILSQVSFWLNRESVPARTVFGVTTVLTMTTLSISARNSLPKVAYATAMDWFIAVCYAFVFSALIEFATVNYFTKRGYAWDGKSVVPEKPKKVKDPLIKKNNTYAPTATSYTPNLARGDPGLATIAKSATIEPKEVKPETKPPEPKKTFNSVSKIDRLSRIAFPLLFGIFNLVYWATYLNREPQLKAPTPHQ
T4 sequence (P18507 whole entry): T2 sequence (P18507 whole entry)
T4 sequence (P28472 whole entry): T2 sequence (P28472 whole entry)

[5] = molecular target: T5, GABA-A receptor; alpha-5/beta-3/gamma-2 (Homo sapiens, UniProt P18507+P28472+P31644); experiment: Binding affinity for human GABA-A receptor alpha-5-beta-3-gamma-2 subunits in L(tk-) cells; format: cell-based
T5 sequence (P18507 whole entry): T2 sequence (P18507 whole entry)
T5 sequence (P28472 whole entry): T2 sequence (P28472 whole entry)
T5 sequence (P31644 whole entry): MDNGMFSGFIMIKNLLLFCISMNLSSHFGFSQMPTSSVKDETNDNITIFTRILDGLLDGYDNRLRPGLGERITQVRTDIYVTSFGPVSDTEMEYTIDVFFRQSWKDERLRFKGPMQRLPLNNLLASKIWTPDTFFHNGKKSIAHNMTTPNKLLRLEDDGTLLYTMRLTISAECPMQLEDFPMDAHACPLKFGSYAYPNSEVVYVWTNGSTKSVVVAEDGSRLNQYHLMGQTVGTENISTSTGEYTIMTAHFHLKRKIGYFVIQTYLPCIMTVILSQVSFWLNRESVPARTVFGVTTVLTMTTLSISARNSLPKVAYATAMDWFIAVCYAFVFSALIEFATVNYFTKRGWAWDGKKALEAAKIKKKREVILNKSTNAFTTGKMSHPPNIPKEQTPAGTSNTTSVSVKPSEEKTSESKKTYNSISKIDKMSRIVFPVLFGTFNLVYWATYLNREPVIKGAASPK

[6] = molecular target: T6, GABA-A receptor; alpha-3/beta-3/gamma-2 (Homo sapiens) (UniProt P18507+P28472+P34903); experiment: Partial agonistic activity against GABA-A receptor alpha-3-beta-3-gamma-2
[7] = molecular target: T7, GABA-A receptor; alpha-2/beta-3/gamma-2 (Homo sapiens, UniProt P18507+P28472+P47869); experiment: Binding affinity for human GABA-A receptor alpha-2-beta-3-gamma-2 subunits in L(tk-) cells; format: cell-based
T7 sequence (P18507 whole entry): T2 sequence (P18507 whole entry)
T7 sequence (P28472 whole entry): T2 sequence (P28472 whole entry)
T7 sequence (P47869 whole entry): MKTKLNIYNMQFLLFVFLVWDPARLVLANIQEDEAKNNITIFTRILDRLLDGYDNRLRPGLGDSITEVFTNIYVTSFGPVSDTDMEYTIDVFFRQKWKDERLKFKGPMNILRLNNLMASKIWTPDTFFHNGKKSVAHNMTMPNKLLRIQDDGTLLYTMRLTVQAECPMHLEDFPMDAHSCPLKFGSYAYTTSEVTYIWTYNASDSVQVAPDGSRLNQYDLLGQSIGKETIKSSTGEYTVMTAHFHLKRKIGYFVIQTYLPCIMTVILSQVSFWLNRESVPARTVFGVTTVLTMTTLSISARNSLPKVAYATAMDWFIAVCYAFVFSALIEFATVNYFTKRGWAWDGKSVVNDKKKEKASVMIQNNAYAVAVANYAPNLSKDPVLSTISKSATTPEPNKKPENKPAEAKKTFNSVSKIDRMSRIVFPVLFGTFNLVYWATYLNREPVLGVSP

[8] = molecular target: T6, GABA-A receptor; alpha-3/beta-3/gamma-2 (Homo sapiens); experiment: Maximum percent change compared to GABA EC20 against GABA-A alpha-3-beta-3-gamma-2 receptor; format: functional
[9] = Oral bioavailability in rat at a dose of 3 mg/kg; format: ADME, organism-based; conditions: in vivo, read-out: Bioavailabiility
Method in brief: (§1)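 Plasma concentrations were followed to derive peak level and half-life.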

[10] = Half-life in rat at a dose of 3 mg/kg; format: ADME, organism-based; design: dose 3 mg/kg; conditions: in vivo; method in brief: as §1
[11] = molecular target: T1, GABA-A receptor; alpha-1/beta-3/gamma-2 (Homo sapiens); experiment: Maximum percent change compared to GABA EC20 against GABA-A alpha-1-beta-3-gamma-2 receptor; format: functional
[12] = molecular target: GABA-A receptor; alpha-2/beta-3/gamma-2 (Homo sapiens) (UniProt P18507+P28472+P47869); experiment: Maximum percent change compared to GABA EC20 against GABA-A alpha-2-beta-3-gamma-2 receptor; format: functional
[13] = Peak plasma concentration in rat at a dose of 3 mg/kg; format: ADME, organism-based; design: dose 3 mg/kg; conditions: read-out: Concentration; method in brief: as §1
[14] = molecular target: T4, GABA-A receptor; alpha-1/beta-3/gamma-2; experiment: Binding affinity for human GABA-A receptor alpha-4-beta-3-gamma-2 subunits in L(tk-) cells; format: cell-based
[15] = molecular target: T3, GABA-A receptor; alpha-5/beta-3/gamma-2 (Homo sapiens); experiment: Maximum percent change compared to GABA EC20 against GABA-A alpha-5-beta-3-gamma-2 receptor; format: functional

SMILES | Activity [1] [%] | Ki [2] [nM] | Activity [3] [%] | Ki [4] [nM] | Ki [5] [nM] | Activity [6] [%] | Ki [7] [nM] | Efficacy [8] [%] | bioavailability [9] [%] | half-life [10] [h] | Efficacy [11] [%] | Efficacy [12] [%] | Cmax [13] [ng/mL] | Ki [14] [nM] | Efficacy [15] [%]
Cc1cccc(COc2nn3c(C4CC4)nnc3c3ccccc23)n1 | -15 | 3.1 | 26 | 32 | 0.92 | -13 | 9.7 | – | – | – | – | – | – | – | –
c1ccc(-c2nnc3c4c(c(OCc5ccccn5)nn23)C2CCC4CC2)cc1 | – | 12 | – | – | 1.2 | – | 26 | 38 | 33 | 1 | 51 | 23 | 179 | 71 | 18
